Legend:
[1] = system: K562; experiment: Growth inhibition of human K562 cells at 10 uM relative to control; type: functional; conditions: read-out: GI
Outline: (§1)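 Each cell line in a 60-line human tumour panel exposed to one 10 μM concentration. Growth inhibition percentage computed as 100 minus the percentage activity relative to control.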

[2] = system: UACC-62; experiment: Growth inhibition of human UACC62 cells at 10 uM relative to control; type: functional; conditions: read-out: GI
Outline: (§2)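 Single-dose screen across the 60-cell-line human tumor panel at 10 μM. Growth inhibition is reported as a percentage, taken as 100 minus the % growth relative to untreated control.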

[3] = system: T47D; experiment: Growth inhibition of human T47D cells at 10 uM relative to control; type: functional; conditions: read-out: GI; outline: as §2
[4] = system: RPMI-8226; experiment: Growth inhibition of human RPMI8226 cells at 10 uM relative to control; type: functional; conditions: read-out: GI; outline: as §1
[5] = system: HL-60(TB); experiment: Growth inhibition of human HL-60(TB) cells at 10 uM relative to control; type: functional; conditions: read-out: GI
Outline: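 Single-dose screen at 10 μM across the 60-cell-line tumour panel. Percent growth inhibition = 100 minus percent growth activity relative to untreated control.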

[6] = system: SR; experiment: Growth inhibition of human SR cells at 10 uM relative to control; type: functional; conditions: read-out: GI; outline: as §2
[7] = system: HT-29; experiment: Growth inhibition of human HT-29 cells at 10 uM relative to control; type: functional; conditions: read-out: GI; outline: as §1
[8] = system: CCRF-CEM; experiment: Growth inhibition of human CCRF-CEM cells at 10 uM relative to control; type: functional; conditions: read-out: GI; outline: as §1
[9] = system: EKVX; experiment: Growth inhibition of human EKVX cells at 10 uM relative to control; type: functional; conditions: read-out: GI; outline: as §1
[10] = system: LOX IMVI; experiment: Growth inhibition of human LOXIMVI cells at 10 uM relative to control; type: functional; conditions: read-out: GI; outline: as §1
[11] = system: BT-549; experiment: Growth inhibition of human BT549 cells at 10 uM relative to control; type: functional; conditions: read-out: GI; outline: as §1
[12] = system: MOLT-4; experiment: Growth inhibition of human MOLT4 cells at 10 uM relative to control; type: functional; conditions: read-out: GI; outline: as §1
[13] = system: A498; experiment: Growth inhibition of human A498 cells at 10 uM relative to control; type: functional; conditions: read-out: GI; outline: as §1
[14] = system: MDA-MB-435; experiment: Growth inhibition of human MDA-MB-435 cells at 10 uM relative to control; type: functional; conditions: read-out: GI; outline: as §1
[15] = system: U-251; experiment: Growth inhibition of human U251 cells at 10 uM relative to control; type: functional; conditions: read-out: GI; outline: as §2
[16] = system: SF-295; experiment: Growth inhibition of human SF295 cells at 10 uM relative to control; type: functional; conditions: read-out: GI; outline: as §1
[17] = system: Mus musculus; experiment: Anticonvulsant activity in mouse assessed as protection against strychnine-induced seizure at 1 mmol/kg, ip administered 30 min prior to strychnine-challenge measured after 60 mins relative to control; type: functional
[18] = system: Mus musculus; experiment: Anticonvulsant activity in mouse assessed as protection against maximal electroshock-induced seizure at 1 mmol/kg, ip administered 30 min prior to maximal electroshock-challenge measured after 60 mins relative to control; type: functional
[19] = system: Mus musculus; experiment: Anticonvulsant activity in mouse assessed as protection against pentylenetetrazol-induced seizure at 1 mmol/kg, ip administered 30 min prior to pentylenetetrazol-challenge measured after 60 mins relative to control; type: functional
[20] = system: SNB-75; experiment: Growth inhibition of human SNB75 cells at 10 uM relative to control; type: functional; conditions: read-out: GI; outline: as §2
[21] = system: A549; experiment: Growth inhibition of human A549 cells at 10 uM relative to control; type: functional; conditions: read-out: GI; outline: as §1
[22] = system: Mus musculus; experiment: Anticonvulsant activity in mouse assessed as protection against picrotoxin-induced seizure at 1 mmol/kg, ip administered 30 min prior to picrotoxin-challenge measured after 60 mins relative to control; type: functional
[23] = system: KM12; experiment: Growth inhibition of human KM12 cells at 10 uM relative to control; type: functional; conditions: read-out: GI; outline: as §1
[24] = system: SK-OV-3; experiment: Growth inhibition of human SKOV3 cells at 10 uM relative to control; type: functional; conditions: read-out: GI; outline: as §1
[25] = Therapeutic index, ratio of LD50 for mouse to ED50 for pentylenetetrazol-induced seizure in mouse; type: organism-based; conditions: in vivo, read-out: Ratio LD50/ED50
Outline: (§3)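 In mice, LD50 is the dose causing 50% mortality. ED50 is the dose protecting 50% of mice against pentylenetetrazole-induced seizures. Therapeutic index = LD50/ED50.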

[26] = system: UACC-257; experiment: Growth inhibition of human UACC257 cells at 10 uM relative to control; type: functional; conditions: read-out: GI; outline: as §2
[27] = system: HCT-15; experiment: Growth inhibition of human HCT15 cells at 10 uM relative to control; type: functional; conditions: read-out: GI; outline: as §1
[28] = species: Mus musculus; experiment: Protective index, ratio of TD50 for mouse to ED50 for pentylenetetrazol-induced seizure in mouse; type: functional
Outline: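 Mice. Index is TD50/ED50. TD50 is the dose causing minimal neurological toxicity in 50% of mice in the Chimney test. ED50 is the dose protecting 50% of mice against pentylenetetrazole-induced seizures. Both are estimated from testing at several doses.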

[29] = Toxicity in ip dose mouse assessed as mortality; type: organism-based; conditions: in vivo; outline: as §3
[30] = system: MDA-MB-231; experiment: Growth inhibition of human MDA-MB-231 cells at 10 uM relative to control; type: functional; conditions: read-out: GI; outline: as §1
[31] = system: NCI-H522; experiment: Growth inhibition of human NCI-H522 cells at 10 uM relative to control; type: functional; conditions: read-out: GI; outline: as §1
[32] = Neurotoxicity in ip dosed mouse assessed as impaired motor coordination administered 30 mins prior to test by chimney test; type: toxicity, organism-based; conditions: in vivo
Outline: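 Mice, Chimney test. TD50 is the dose that produces minimal neurological toxicity (impaired motor coordination) in 50% of animals, estimated from testing at several doses.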

[33] = system: MDA-MB-468; experiment: Growth inhibition of human MDA-MB-468 cells at 10 uM relative to control; type: functional; conditions: read-out: GI; outline: as §1
[34] = system: SK-MEL-28; experiment: Growth inhibition of human SK-MEL-28 cells at 10 uM relative to control; type: functional; conditions: read-out: GI; outline: as §1
[35] = system: ACHN; experiment: Growth inhibition of human ACHN cells at 10 uM relative to control; type: functional; conditions: read-out: GI; outline: as §1
[36] = system: Mus musculus; experiment: Anticonvulsant activity in ip dosed mouse assessed as protection against pentylenetetrazol-induced seizure administered 30 min prior to pentylenetetrazol-challenge measured after 60 mins; type: functional
Outline: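 Mice received several doses for quantification. ED50 taken as the dose protecting 50% of mice against pentylenetetrazol-induced seizures.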

[37] = system: UO-31; experiment: Growth inhibition of human UO31 cells at 10 uM relative to control; type: functional; conditions: read-out: GI; outline: as §2
[38] = system: PC-3; experiment: Growth inhibition of human PC3 cells at 10 uM relative to control; type: functional; conditions: read-out: GI; outline: as §1
[39] = system: MCF7; experiment: Growth inhibition of human MCF7 cells at 10 uM relative to control; type: functional; conditions: read-out: GI; outline: as §1

Row | Compound | inhibition of growth at 10 µM [1] [%] | inhibition of growth at 10 µM [2] [%] | inhibition of growth at 10 µM [4] [%] | inhibition of growth at 10 µM [5] [%] | inhibition of growth at 10 µM [6] [%] | inhibition of growth at 10 µM [7] [%] | inhibition of growth at 10 µM [8] [%] | inhibition of growth at 10 µM [10] [%] | inhibition of growth at 10 µM [12] [%] | inhibition of growth at 10 µM [14] [%] | inhibition of growth at 10 µM [15] [%] | inhibition of growth at 10 µM [16] [%] | Activity [17] [%] | Activity [18] [%] | Activity [19] [%] | other results
1 | Cc1ccccc1-n1c(C)nc2cc(NC(=O)c3cccs3)ccc2c1=O | 12.8 | 8 | 8 | 19.2 | 21 | 11 | 12.2 | 4.2 | 25.6 | 6 | 12 | 6 | – | – | – | inhibition of growth at 10 µM [3]: 7.8%; inhibition of growth at 10 µM [9]: 11%; inhibition of growth at 10 µM [11]: 8%; inhibition of growth at 10 µM [13]: 9%
2 | Cc1ccccc1-n1c(C)nc2cc(-n3c(C)nc4ccc(Cl)cc4c3=O)ccc2c1=O | – | – | – | – | – | – | – | – | – | – | – | – | 0 | 50 | 33 | –
3 | Cc1ccccc1-n1c(C)nc2cc(N3C(=O)CSC3c3ccc(F)cc3)ccc2c1=O (centres undefined) | 10 | 14 | 10 | 7 | 4 | 3 | 13.2 | 5 | 28.9 | 9.7 | 11 | 7 | 0 | 100 | 100 | inhibition of growth at 10 µM [20]: 8.5%; inhibition of growth at 10 µM [21]: 2%; Activity [22]: 75%; inhibition of growth at 10 µM [23]: 4%; inhibition of growth at 10 µM [24]: 3%; selectivity ratio [25]: 2.55; inhibition of growth at 10 µM [26]: 9%; inhibition of growth at 10 µM [27]: 5%; Ratio TD50/ED50 [28]: 1.4; LD50 [29]: 1020 µmol/kg; inhibition of growth at 10 µM [30]: 8%; inhibition of growth at 10 µM [31]: 18%; TD50 at 0.5 h [32]: 560 µmol/kg; inhibition of growth at 10 µM [33]: 2.5%; inhibition of growth at 10 µM [34]: 11%; inhibition of growth at 10 µM [35]: 3%; ED50 [36]: 400 µmol/kg; inhibition of growth at 10 µM [37]: 11.7%; inhibition of growth at 10 µM [38]: 12.2%; inhibition of growth at 10 µM [39]: 9%

Source: ChEMBL document CHEMBL1955778, “Design and synthesis of novel 7-aminoquinazoline derivatives: antitumor and anticonvulsant activities” (Bioorg Med Chem Lett, 2012)
